Data on one compound can be found in BindingDB's records for doi:10.1016/j.bmc.2019.06.043 (Marquette University, 2019).

This test concerns the target T1, Proteinase-activated receptor 1 (Homo sapiens, UniProt P25116).
T1 sequence (P25116 whole entry): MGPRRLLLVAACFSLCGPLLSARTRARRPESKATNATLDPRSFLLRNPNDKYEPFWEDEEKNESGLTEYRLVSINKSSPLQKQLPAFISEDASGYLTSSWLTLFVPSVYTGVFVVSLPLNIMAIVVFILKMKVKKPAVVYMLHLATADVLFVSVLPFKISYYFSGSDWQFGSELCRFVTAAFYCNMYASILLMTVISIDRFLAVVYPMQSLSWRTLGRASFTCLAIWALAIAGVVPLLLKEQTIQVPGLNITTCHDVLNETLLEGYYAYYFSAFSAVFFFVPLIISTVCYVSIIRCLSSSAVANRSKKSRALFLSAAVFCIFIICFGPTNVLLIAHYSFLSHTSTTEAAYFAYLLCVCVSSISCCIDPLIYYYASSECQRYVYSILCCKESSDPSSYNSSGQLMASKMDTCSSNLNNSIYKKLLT
Nature of the test: Negative allosteric modulation of PAR1 in human EAhy926 cells assessed as reduction in TFLLRN-NH2-induced intracellular calcium mobilization incubated for 15 mins followed by TFLLRN-NH2 addition by Fluo-4-AM dye based fluorescence assay. In short, it runs like this:
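Adherent EA.hy926 endothelial cells in 96-well format, intracellular Ca2+ mobilization triggered by PAR1 agonist TFLLRN-NH2 at 5 µM; single-point % inhibition at 10 µM (n = 4 wells, SEM); 7-point concentration-response curves, 3 wells per concentration, pIC50 from 4-variable non-linear regression; average IC50 ± SEM over independent assays.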
On the technique in general: Calcium flux is commonly read through the fluorescence of an indicator in the cells.

Each structure is given as a SMILES string.

What is called IC50 is the concentration at which inhibition is half-maximal. Regarding `CCCC(=O)Nc1cccc(NC(=O)c2ccccc2Br)c1`, the IC50 was 0.794 µM.
